Legend:
[1] = Apparent intrinsic clearance in human liver microsomes; type: ADME, microsome; conditions: read-out: CLH
[2] = tested on: MDR1 (P-gp), human; test: in vitro; conditions: dog, MDCK-MDR1;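 further: transwell permeability assay, efflux ratio of apparent permeability, compound tested at 2 µM over 5 h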
[3] = biological target: Gamma-secretase; test: Modulation of gamma-secretase (unknown origin) expressed in CHO cells co-expressing human wild type APP assessed as reduction in amyloid beta 42 levels after 24 hrs by ELISA; type: cell-based
[4] = Cardiotoxicity in Wistar rat langendorff isolated heart model assessed as decrease in contractility perfused for 5 mins measured for 1 min; type: toxicity, tissue-based
[5] = tested on: Rattus norvegicus; test: Unbound Cmax in Sprague-Dawley rat at 100 mg/kg administered via oral gavage measured at 1 to 24 hrs post dose; type: ADME, organism-based; conditions: in vivo
In short: (§1)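 Single escalating oral gavage doses given to Sprague-Dawley rats, 3/sex/dose. Suspension in 0.5% methylcellulose with 0.1% Polysorbate 80, dosed at 10 mL/kg. […] Clinical signs also monitored.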

[6] = Cardiotoxicity in Wistar rat langendorff isolated heart model assessed as decrease in perfusion pressure perfused for 5 mins measured for 1 min; type: toxicity, tissue-based
[7] = Total Cmax in Sprague-Dawley rat at 100 mg/kg administered via oral gavage measured at 1 to 24 hrs post dose; type: ADME, organism-based; design: dose 100 mg/kg, route oral; conditions: in vivo; in short: as §1
[8] = tested on: Rattus norvegicus; test: Toxicity in Sprague-Dawley rat assessed as lethality at 100 mg/kg administered via oral gavage; type: organism-based; conditions: in vivo
In short: (§2)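 Single escalating oral gavage doses given to Sprague-Dawley rats, 3 per sex per dose. Suspension in 0.5% methylcellulose with 0.1% Polysorbate 80, dosed at 10 mL/kg. Clinical signs watched continuously for the first several hours and/or intermittently through the dosing day. Plasma drug levels sampled at 1, 4, 8 and 24 h post-dose. Lethality scored per group of 6.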

[9] = Ratio of IC50 for decrease in contractility of Wistar rat langendorff isolated heart model to fCmax in Sprague-Dawley rat at 100 mg/kg administered via oral gavage; type: organism-based; conditions: in vivo
[10] = Cardiotoxicity in Wistar rat langendorff isolated heart model assessed as decrease in left ventricle pressure perfused for 5 mins measured for 1 min; type: toxicity, tissue-based
[11] = Ratio of drug level in brain to plasma in rat at 5 mg/kg, sc measured at 1 to 7 hrs; type: ADME, organism-based; conditions: brain and plasma, read-out: BPR
[12] = tested on: Rattus norvegicus; test: Reduction of amyloid beta 42 levels in Sprague-Dawley rat at 40 mg/kg, po measured at 4 hrs by DELFIA analysis relative to control; type: functional; design: scale not given: the % may be the effect or the level left
In short: (§3)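 Male Sprague-Dawley rats (254-326 g) dosed orally with vehicle or 10 or 40 mg/kg. Brains taken at 1, 4, 8, 11, 16 and 20 h post-dose, 4 rats per group. Homogenized in 0.4% DEA/50 mM NaCl, held overnight at 4 °C, spun at 135,000xg for 1 h. Supernatant cleaned by solid-phase extraction and concentrated; Aβ42 read by DELFIA as % change vs vehicle.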

[13] = Clearance in rat at 1 mg/kg, iv; type: ADME, organism-based; conditions: in vivo
[14] = Unbound brain concentration in Sprague-Dawley rat at 40 mg/kg, po; type: ADME, organism-based; conditions: in vivo
[15] = Unbound brain concentration in Sprague-Dawley rat at 10 mg/kg, po; type: ADME, organism-based; conditions: in vivo
[16] = Half life in rat at 1 mg/kg, iv; type: ADME, organism-based; conditions: in vivo
[17] = Oral bioavailability in rat at 5 mg/kg; type: ADME, organism-based; conditions: in vivo
[18] = Fraction unbound in rat brain; type: ADME, tissue-based
[19] = tested on: Rattus norvegicus; test: Unbound Cmax in Sprague-Dawley rat at 300 mg/kg administered via oral gavage measured at 1 to 24 hrs post dose; type: ADME, organism-based; conditions: in vivo
[20] = tested on: Rattus norvegicus; test: Reduction of amyloid beta 42 levels in Sprague-Dawley rat at 10 mg/kg, po measured at 4 hrs by DELFIA analysis relative to control; type: functional; design: scale not given: the % may be the effect or the level left; in short: as §3
[21] = tested on: Rattus norvegicus; test: Reduction of amyloid beta 42 levels in Sprague-Dawley rat at unbound brain concentration administered 10 mg/kg, po by DELFIA analysis relative to control; type: functional
[22] = Fraction unbound in rat plasma; type: ADME, cell-free
[23] = tested on: Rattus norvegicus; test: Toxicity in Sprague-Dawley rat assessed as lethality at 300 mg/kg administered via oral gavage; type: organism-based; conditions: in vivo
[24] = Total Cmax in Sprague-Dawley rat at 300 mg/kg administered via oral gavage measured at 1 to 24 hrs post dose; type: ADME, organism-based; design: dose 300 mg/kg, route oral; conditions: in vivo
[25] = tested on: Rattus norvegicus; test: Toxicity in Sprague-Dawley rat assessed as lethality at 30 mg/kg administered via oral gavage; type: organism-based; conditions: in vivo; in short: as §2
[26] = tested on: Rattus norvegicus; test: Unbound Cmax in Sprague-Dawley rat at 30 mg/kg administered via oral gavage measured at 1 to 24 hrs post dose; type: ADME, organism-based; conditions: in vivo; in short: as §1
[27] = Total Cmax in Sprague-Dawley rat at 30 mg/kg administered via oral gavage measured at 1 to 24 hrs post dose; type: ADME, organism-based; design: dose 30 mg/kg, route oral; conditions: in vivo; in short: as §1
[28] = Ratio of IC50 for decrease in contractility of Wistar rat langendorff isolated heart model to fCmax in Sprague-Dawley rat at 30 mg/kg administered via oral gavage; type: organism-based; conditions: in vivo

Row | Structure (SMILES) | microsomal CLint [1] [µL/min/mg] | efflux ratio at 5 h, 2 µM [2] | IC50 [3] [µM] | other results
1 | Cc1cn(-c2ccc3n(c2=O)CCN(C[C@@]24C[C@@H]2COc2ccc(Cl)cc24)C3=O)cn1 | 43.9 | 1.8 | 0.063 | –
2 | Cc1cn(-c2ccc3n(c2=O)CCN(CC2CCOc4ccc(C(F)(F)F)cc42)C3=O)cn1 (stereo unspecified) | 37.6 | 1.9 | 0.322 | –
3 | Cc1cn(-c2ccc3n(c2=O)CCN([C@H](C)C2=CC(C)(C)Oc4ccc(C(F)(F)F)cc42)C3=O)cn1 | 242 | 1.8 | 0.801 | –
4 | Cc1cn(-c2ccc3n(c2=O)CCN(CC2=CCOc4ccc(C(F)(F)F)cc42)C3=O)cn1 | 108 | 1.7 | 0.03 | –
5 | Cc1cn(-c2ccc3n(c2=O)CCN([C@@H](C)C2=CC(C)(C)Oc4ccc(OC(F)(F)F)cc42)C3=O)cn1 | 25.7 | 1.9 | 0.006 | IC50 at 5 min [4]: 2.48 µM; fCmax [5]: 620 nM; EC50 at 5 min [6]: 1.37 µM; Cmax [7]: 17.7 µM; Activity [8]: Toxic; Ratio [9]: 4; IC50 at 5 min [10]: 1.62 µM
6 | Cc1cn(-c2ccc3n(c2=O)CCN(C[C@@]24C[C@@H]2C(C)(C)Oc2ccc(C(F)(F)F)cc24)C3=O)cn1 | 34.5 | – | – | Kp [11]: 0.76; IC50 at 5 min [4]: > 30 µM; Activity [12]: 62%; clearance [13]: 1.58 L/h/kg; Drug uptake(free) [14]: 67 nM; Drug uptake(free) [15]: 11 nM; half-life [16]: 1.6 h; bioavailability [17]: 67%; EC50 at 5 min [6]: > 30 µM; fraction unbound [18]: 0.0054; fCmax [19]: 1620 nM; Activity [20]: 40%; %max [21]: 40%; fraction unbound [22]: 0.018; Activity [23]: Non-Toxic; IC50 at 5 min [10]: > 30 µM; Cmax [24]: 90.4 µM
7 | COc1ccc2c(c1)[C@]1(CN3CCn4c(ccc(-n5cnc(C)c5)c4=O)C3=O)C[C@@H]1CO2 | 33.7 | 2.2 | 0.181 | –
8 | Cc1cn(-c2ccc3n(c2=O)CCN(C[C@@]24C[C@@H]2C(C)(C)Oc2ccc(OC(F)(F)F)cc24)C3=O)cn1 | 42.4 | 2.1 | 0.0051 | IC50 at 5 min [4]: > 30 µM; EC50 at 5 min [6]: > 30 µM; fCmax [19]: 670 nM; Activity [23]: Non-Toxic; IC50 at 5 min [10]: > 30 µM; Cmax [24]: 60.9 µM
9 | Cc1cn(-c2ccc3n(c2=O)CCN(CC2=CC(C)(C)Oc4ccc(Cl)cc42)C3=O)cn1 | – | 1.9 | 0.053 | –
10 | Cc1cn(-c2ccc3n(c2=O)CCN(CC2=CC(C)(C)Oc4ccc(C(F)(F)F)cc42)C3=O)cn1 | 47.8 | 2 | 0.013 | –
11 | Cc1cn(-c2ccc3n(c2=O)CCN(C[C@@]24C[C@@H]2COc2cc(C(F)(F)F)ccc24)C3=O)cn1 | 14.6 | 1.7 | 0.052 | –
12 | Cc1cn(-c2ccc3n(c2=O)CCN(C[C@@]24C[C@@H]2COc2ccc(C(F)(F)F)cc24)C3=O)cn1 | 37.9 | 2.4 | 0.0056 | –
13 | Cc1cn(-c2ccc3n(c2=O)CCN(C[C@]24C[C@H]2COc2ccc(C(F)(F)F)cc24)C3=O)cn1 | 70.5 | 1.9 | 0.129 | –
14 | Cc1cn(-c2ccc3n(c2=O)CCN([C@@H](C)C2=CC(C)(C)Oc4ccc(C(F)(F)F)cc42)C3=O)cn1 | 14.3 | 1.9 | 0.0049 | IC50 at 5 min [4]: 1.35 µM; Activity [25]: Toxic; fCmax [26]: 205 nM; Cmax [27]: 5.84 µM; EC50 at 5 min [6]: 0.576 µM; Ratio [28]: 6.6; IC50 at 5 min [10]: 1.03 µM
